# Screening data deposited in PubChem by several laboratories.
# Shown are actives, neighbours in structure and some others; about 0.79% of the full set was active somewhere.
# TNAP inh noacc: human TNAP enzyme inhibitors, primary screen, biochemical, luminescent, no phosphate acceptor, uHTS; 0.26% of 200,000 active; inhibition, % at 20 µM; Alkaline phosphatase, tissue-nonspecific isozyme (Homo sapiens), P05186; AID 1012, 2008; purified TNAP, CDP-star luminescence, 30 min;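 active means tissue-nonspecific alkaline phosphatase inhibition above about 50% at 20 µM in the single-dose screen, limit read from the data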;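 further: 0% = DMSO negative control and 100% = EDTA positive control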
# p97 inhibitor: inhibitors of human p97 ATPase, primary screen, biochemical; Transitional endoplasmic reticulum ATPase (Homo sapiens), P55072; recombinant p97 ATPase, Kinase-Glo ATP luminescence, 3 h; inhibition, % at 8 µM; 0.42% of 220,000 active; AID 1481, 2009; in the data active means inhibition above about 15%;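 further: 0% = DMSO vehicle and 100% = wells lacking enzyme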
# Target sequence (P55072 whole entry, looked up): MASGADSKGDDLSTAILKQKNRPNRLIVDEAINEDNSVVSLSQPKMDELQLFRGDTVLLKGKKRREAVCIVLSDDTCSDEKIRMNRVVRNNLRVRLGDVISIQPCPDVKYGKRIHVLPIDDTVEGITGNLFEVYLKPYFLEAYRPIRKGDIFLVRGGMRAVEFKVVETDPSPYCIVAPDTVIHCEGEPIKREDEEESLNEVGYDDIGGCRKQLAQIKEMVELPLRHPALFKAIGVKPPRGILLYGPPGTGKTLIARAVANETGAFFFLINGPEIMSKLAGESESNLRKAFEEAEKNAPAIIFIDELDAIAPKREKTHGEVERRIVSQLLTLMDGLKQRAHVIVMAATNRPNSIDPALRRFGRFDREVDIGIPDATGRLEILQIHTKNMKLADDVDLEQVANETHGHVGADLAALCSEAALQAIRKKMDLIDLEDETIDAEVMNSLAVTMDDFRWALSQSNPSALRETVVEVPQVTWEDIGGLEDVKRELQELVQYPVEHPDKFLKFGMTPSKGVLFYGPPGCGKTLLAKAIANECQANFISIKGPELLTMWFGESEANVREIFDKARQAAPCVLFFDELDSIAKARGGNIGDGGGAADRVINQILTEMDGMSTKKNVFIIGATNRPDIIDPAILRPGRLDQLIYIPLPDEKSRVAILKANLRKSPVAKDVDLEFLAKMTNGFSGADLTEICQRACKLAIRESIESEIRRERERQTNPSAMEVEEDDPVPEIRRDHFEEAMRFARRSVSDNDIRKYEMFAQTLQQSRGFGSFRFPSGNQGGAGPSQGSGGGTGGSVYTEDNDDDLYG
# DTT redox prof: compounds producing H2O2 with reducing agent – biochemical, NIH compound library profiling, artefact control for MLSCN library redox annotation, primary screen; AID 878, 2007; activation, % at 10 µM; 0.03% of 200,000 active; DTT-dependent redox cycling H2O2, phenol red/HRP absorbance; 100% = 100 µM peroxide control, 0% = buffer;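 active means activation of at least 50% relative to the plate's high and low controls in the primary single-dose screen; inactive means activation below 50%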;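 further: compound incubated with DTT at 0.8 mM final as the reducing agent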
# G6PDH CS: L. mesenteroides G6PDH inhibitors, counter-screen for G6PDH-coupled screening assays, biochemical, Leuconostoc mesenteroides enzyme; Purified L. mesenteroides G6PDH, diaphorase/resazurin coupled fluorescence, 45 min; inhibition, % at 5 µM; 0.12% of 200,000 active; AID 1020, 2008; in the data active means inhibition above about 50%
# TNAP act hi DEA: TNAP activators at high phosphate acceptor level, primary screen, biochemical, luminescence, uHTS; Alkaline phosphatase, tissue-nonspecific isozyme (Homo sapiens), P05186; purified TNAP, CDP-star luminescence, 1 M DEA, 30 min; stronger effect = higher value; 0 = EDTA background, 1 = DMSO-only activity; activation factor at 20 µM; 200,000 tested, under 10 active; AID 1136, 2008;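 active means activation factor at least 2 at 20 µM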
#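 Test system – human TNAP · Doses – 20 µM single point · Incubation – 30 min, room temperature · Signal – luminescent substrate turnover signal · Read-out basis – activation factor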
# TNAP inh hi DEA: human TNAP enzyme inhibitors, primary screen, biochemical, luminescent, high phosphate acceptor level, uHTS. purified TNAP, CDP-star luminescence, 1 M DEA. 0.03% of 200,000 active. inhibition, % at 20 µM. Alkaline phosphatase, tissue-nonspecific isozyme (Homo sapiens), P05186;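 active means over 50% inhibition of tissue-nonspecific alkaline phosphatase at 20 µM in the single-dose screen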;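 further: plate controls were DMSO wells for no effect and EDTA-quenched wells as full inhibition for full effect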
# An asterisk follows results filed as active; x = no result given.
SMILES,TNAP inh noacc,p97 inhibitor,DTT redox prof,G6PDH CS,TNAP act hi DEA,TNAP inh hi DEA
COc1ccc(S(=O)(=O)N2CCCOC2CNC(=O)C(=O)NCc2ccco2)cc1 (stereo not drawn),-4,-1,0,-3,1,3
CCn1c(SCC(=O)Nc2sc3c(c2C#N)CCCC3)nnc1-c1ccco1,35,-9,-3,2,0.5,53*
CCCCNC(=O)CNC(=S)N(Cc1ccccc1F)C1CCCCC1,2,-7,0,9,1,-3
CCOC(=O)C1=C(c2ccccc2)Nc2ncnn2C1c1ccc(C(=O)O)cc1 (stereo not drawn),x,6,x,x,x,x
Oc1ccc(CN2CCCCC2)c2cccnc12,-12,-6,-1,50*,1.1,-5
COc1cc(CN(C)Cc2ccccc2)cc(OC)c1O,-4,4,-1,51*,1,2
O=C(CSc1n[nH]c(-c2ccccc2Br)n1)NCCN1C(=O)CSC1=O,84*,7,0,-9,1,4
COC(=O)c1sccc1NC(=O)Cn1nnc(-c2ccccc2C)n1,-19,3,-1,9,1.1,-7
CCCCC[n+]1ccn(C2=C([O-])c3ccccc3C(=O)/C2=N\S(=O)(=O)c2ccccc2)c1,8,3,0,55*,0.9,9
CCOc1ccccc1NC(=O)Nc1cccc(S(N)(=O)=O)c1,x,2,x,x,x,x
O=c1c(O)c(-c2ccc(O)cc2O)oc2cc(O)cc(O)c12,0,49*,0,25,1,4
CS(=O)(=O)N1CCC(Oc2ccccc2C(=O)NC(C2CC2)C2CC2)CC1,-7,4,0,15,1.1,-8
CCc1nnc(NC(=O)CSc2nnc(-c3cc4ccccc4cc3O)n2CCOC)s1,-16,17*,-1,7,1,-4
CC(=O)Nc1ccccc1O,-6,11,0,12,1,2
Oc1ccc(/C=N/Nc2cc(N3CCOCC3)nc(N3CCOCC3)n2)cc1O,67*,5,0,37,0.9,9
Cn1cccc1/C=C1\SC(=S)N(NC(=O)c2ccccc2O)C1=O,x,3,x,x,x,x
COc1ccc(/C=N/NC(=O)c2cc(C34CC5CC(CC(C5)C3)C4)[nH]n2)cc1OC,86*,4,1,6,1,0
O=c1cc(-c2ccc([N+](=O)[O-])cc2)nc2cc(-c3ccc(Cl)cc3)[nH]n12,51*,-2,0,6,1,3
O=C(Nc1nnc(/C=C/c2ccccc2)s1)c1ccco1,x,0,x,x,x,x
COCC(=O)Nc1ccc(C(=O)Nc2ccccc2Cl)cc1,-4,4,0,2,1,-1
CCOC(=O)C1(Cc2ccccc2C)CCCN(Cc2cc(OC)c(O)c(OC)c2)C1 (stereo not drawn),-5,-2,-1,59*,1.1,-6
CCOC(=O)Cc1cc(=O)[nH]c(Nc2nc3ccccc3o2)n1,11,-3,2,-1,1.1,-7
Cc1oc2c(c1C(=O)N1CCC(C)CC1)C(=O)c1ccccc1C2=O,6,5,0,56*,1,4
O=C(CCS(=O)(=O)c1ccccc1)Nc1nc(-c2cccs2)cs1,-3,2,0,50*,1,-4
COc1ccc(OC)c(NC(=O)C2CC(C)=C(C)CC2C(=O)O)c1 (stereo not drawn),-13,4,2,1,1.1,-6
SMILES,TNAP inh noacc,p97 inhibitor,DTT redox prof,G6PDH CS,TNAP act hi DEA,TNAP inh hi DEA
O=C1NC(=Nc2ccccc2)S/C1=C\C=C\c1ccco1,56*,13,1,-1,0.9,9
CC(=O)N(Cc1ccc(F)cc1)C1=C(NCCc2ccccc2)C(=O)c2ccccc2C1=O,-1,-1,0,50*,0.9,6
O=c1[nH]c(CSc2nc(-c3ccc(F)cc3)cs2)nc2ccccc12,-7,5,0,-22,1,0
O=C(N/N=C/c1ccc(O)cc1)c1cc(C23CC4CC(CC(C4)C2)C3)[nH]n1,x,6,x,x,x,x
CCOC(=O)C1=C(Cc2ccc(F)cc2)C(=O)c2ccccc2C1=O,27,2,0,62*,1,2
CCOC(=O)Cn1cnc2c(cnn2-c2ccc(Cl)cc2)c1=O,-10,-1,-2,10,1.1,-6
CCOc1cc(/C=C2/SC(=S)N(CC3CCCO3)C2=O)ccc1O (stereo not drawn),33,1,-1,15,0.5,52*
Cc1ccc([N+](=O)[O-])cc1NCC(=O)NN,79*,3,-3,9,1,0
CCN(C(=O)CSc1cc(C)c2cccc(C)c2n1)C1CCS(=O)(=O)C1 (stereo not drawn),-10,1,-2,0,1.1,-7
Cc1ccc(-c2nc3c(c(=O)c4ccccc4n3C)c(=O)n2-c2ccccc2)cc1,3,4,0,-6,1,4
COc1ccc(-c2[nH]ncc2C=O)cc1,70*,8,-1,11,1,3
O=C(N/N=C/c1cccc(O)c1)c1cc(-c2ccc3c(c2)OCO3)n[nH]1,95*,3,-1,-17,0.8,16
CN1CCN(c2c(F)cc3c(=O)c(C(=O)O)cn4c3c2OCN4C)CC1,x,1,x,x,x,x
CCCc1nn(C(=O)c2ccccc2)c2c1C(=O)CC(C)(C)C2,52*,2,0,12,1,-1
COc1ccc2c(c1)CC/C(=C\Nc1ccc3c(c1)OCO3)C2=O,8,-3,-1,59*,0.9,12
CN(C)c1ccc(C2NCCS2)cc1 (stereo not drawn),-7,2,0,-1,1.1,-6
O=C(NNS(=O)(=O)c1ccccc1)C1CC(c2cccnc2)=NO1 (stereo not drawn),-2,4,-2,-3,1,-1
O=[N+]([O-])c1c(NCCCO)cc(Sc2nc3ccccc3s2)c2nonc12,10,6,-3,51*,0.9,5
Cc1ccc(S(=O)(=O)N/N=C\c2ccc3c(c2)OCO3)cc1,-5,16*,0,5,1,-4
CCN(Cc1ccccc1)c1ccc(N=Nc2nn(C)c(C)c2[N+](=O)[O-])cc1,37,-3,4,5,0.6,42
N#CCCn1cc(C(=O)Nc2ccccc2Br)c(-c2cccs2)n1,-10,5,0,2,1,-4
